For experiment [1], the system named is SK-LU-1. The experiment can be described thus: Cytotoxicity against human SK-LU-1 cells after 48 hrs by SRB assay. The experiment is classed as functional, cell-based. The following applies: SK-LU-1, 48 h. In a few lines: (§1)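 SRB protein-staining assay: 5–10 × 10^3 cells/well in RPMI-1640/10% FCS, allowed 24 h to attach, then 48 h with compound dissolved from DMSO stock; TCA fixation, 0.4% SRB staining, Tris-solubilized dye read at 515 nm. IC50 from dose-response curve by non-linear regression; mean ± SD of three independent experiments.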

The test system of experiment [2] is K562. The experiment can be described thus: Cytotoxicity against human K562 cells at 50 uM after 48 hrs by SRB assay. The experiment is classed as functional. The following applies: for inhibition at 50 µM: K562, 48 h. The essentials:
(§2)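 Cells in RPMI-1640 with 10% FCS at 37 °C, 5% CO2; 5–10 × 10^3 cells/well seeded 24 h, then exposed 48 h to 50 μM compound (DMSO stock; 5-fluorouracil at same concentration as positive control). TCA-fixed at 4 °C 1 h, stained with 0.4% SRB, dye solubilized in 10 mM Tris base, OD 515 nm; % growth inhibition, mean of three experiments in triplicate.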
On the technique in general: Sulforhodamine B stains cellular protein and so reports cell mass.

Experiment [3] has as its system MCF7. The experiment can be described thus: Cytotoxicity against human MCF7 cells after 48 hrs by SRB assay. Type of experiment: functional, cell-based. Conditions: MCF7, 48 h. In a few lines:
as §1

In experiment [4] the test system is HCT-15. The experiment can be described thus: Cytotoxicity against human HCT15 cells at 50 uM after 48 hrs by SRB assay. The experiment is classed as functional. The following applies: for inhibition at 50 µM: HCT-15, 48 h. In a few lines: as §2
The subject of experiment [5] is SK-LU-1. The experiment can be described thus: Cytotoxicity against human SK-LU-1 cells at 50 uM after 48 hrs by SRB assay. The experiment is classed as functional. Conditions: SK-LU-1, 48 h. In a few lines: as §2
Experiment [6] concerns U-251. Kind of experiment: Cytotoxicity against human U251 cells at 50 uM after 48 hrs by SRB assay. Type of experiment: functional. Conditions: U-251, 48 h. The essentials: as §2
For experiment [7], the system named is MCF7. Kind of experiment: Cytotoxicity against human MCF7 cells at 50 uM after 48 hrs by SRB assay. The following applies: MCF7, 48 h. The experiment is classed as functional. The essentials: as §2
For experiment [8], the system named is PC-3. The experiment can be described thus: Cytotoxicity against human PC3 cells at 50 uM after 48 hrs by SRB assay. Conditions: PC-3, 48 h. Type of experiment: functional. In a few lines:
as §2

The test system of experiment [9] is MCF7. The experiment can be described thus: Cell cycle arrest in human MCF7 cells assessed as accumulation at G1 phase after 24 hrs by flow cytometry. The experiment is classed as functional.
Experiment [10] deals with Cyclin-dependent kinase 1/cyclin B1 (Homo sapiens) (UniProt P06493+P14635). Conditions: at 7 µM.
Experiment [11] concerns SK-LU-1. Kind of experiment: Cell cycle arrest in human SK-LU-1 cells assessed as accumulation at G1 phase after 24 hrs by flow cytometry. Type of experiment: functional. (In flow cytometry, cells or beads pass a laser one at a time.)
For experiment [12], the system named is SK-LU-1. The experiment can be described thus: Cell cycle arrest in human SK-LU-1 cells assessed as accumulation at G2/M phase after 24 hrs by flow cytometry. The experiment is classed as functional.
The subject of experiment [13] is MCF7. The experiment can be described thus: Cell cycle arrest in human MCF7 cells assessed as accumulation at S phase after 24 hrs by flow cytometry. The experiment is classed as functional.
In experiment [14] the test system is SK-LU-1. Kind of experiment: Cell cycle arrest in human SK-LU-1 cells assessed as accumulation at S phase after 24 hrs by flow cytometry. The experiment is classed as functional.
Experiment [15] concerns SK-LU-1. The experiment can be described thus: Induction of apoptosis in human SK-LU-1 cells assessed as apoptotic cells after 48 hrs using annexin-V-FITC/propidium iodide staining by flow cytometry. The experiment is classed as functional, cell-based. In a few lines:
(§3)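 2.5 × 10^5 cells per well attached 24 h, then treated 48 h with compound or DMSO vehicle at the highest concentration used. Adherent plus floating cells washed in PBS, resuspended in annexin-binding buffer, stained with annexin V-FITC and propidium iodide 10 min in the dark at room temperature; 10,000 events analysed by flow cytometry, quadrants scoring apoptotic versus late apoptotic/necrotic cells.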

For experiment [16], the system named is MCF7. The experiment can be described thus: Cell cycle arrest in human MCF7 cells assessed as accumulation at G2/M phase after 24 hrs by flow cytometry. Type of experiment: functional.
For experiment [17], the system named is SK-LU-1. Kind of experiment: Induction of apoptosis in human SK-LU-1 cells assessed as necrotic cells after 48 hrs using annexin-V-FITC/propidium iodide staining by flow cytometry. The experiment is classed as functional, cell-based. In a few lines: as §3

Activity calls are given as the source filed them. The calls are words filed in the database; no cut-off is given here.

In general, IC50 refers to the concentration at which inhibition is half-maximal. A word on the inhibition: it is the change of the read-out against control, counted positive when it falls.

Cyclin-dependent kinase 1/cyclin B1 (Homo sapiens), sequence (P06493 whole entry, looked up): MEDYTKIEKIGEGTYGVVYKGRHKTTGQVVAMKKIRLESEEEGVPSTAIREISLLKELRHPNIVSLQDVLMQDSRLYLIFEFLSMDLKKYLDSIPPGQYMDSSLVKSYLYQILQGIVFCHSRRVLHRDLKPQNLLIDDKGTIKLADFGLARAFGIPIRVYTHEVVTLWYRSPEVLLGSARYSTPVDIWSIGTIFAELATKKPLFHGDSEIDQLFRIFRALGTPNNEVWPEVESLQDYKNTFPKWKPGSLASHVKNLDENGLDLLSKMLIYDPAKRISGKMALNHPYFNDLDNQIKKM
Cyclin-dependent kinase 1/cyclin B1 (Homo sapiens), sequence (P14635 whole entry, looked up): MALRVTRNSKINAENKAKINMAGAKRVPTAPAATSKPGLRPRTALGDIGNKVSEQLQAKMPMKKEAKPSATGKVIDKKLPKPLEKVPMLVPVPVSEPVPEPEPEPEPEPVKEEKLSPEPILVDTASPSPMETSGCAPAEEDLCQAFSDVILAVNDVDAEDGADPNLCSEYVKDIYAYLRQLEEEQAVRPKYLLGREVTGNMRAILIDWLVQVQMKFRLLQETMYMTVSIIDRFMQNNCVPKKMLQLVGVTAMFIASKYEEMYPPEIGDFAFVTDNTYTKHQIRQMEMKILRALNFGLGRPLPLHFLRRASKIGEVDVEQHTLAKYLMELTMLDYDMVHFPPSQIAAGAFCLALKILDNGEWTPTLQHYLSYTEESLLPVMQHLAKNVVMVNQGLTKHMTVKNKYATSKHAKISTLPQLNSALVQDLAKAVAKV

As for `FC(F)(F)c1ccc(Nc2nccc(-c3c(C(F)(F)F)nc4ccccn34)n2)cc1`, the IC50 is 0.745 µM in experiment [1] and 0.29 µM in experiment [3]. Besides, the inhibition at 50 µM in experiment [2] turned out to be 94.2%; in [4] it was 94.4%; in experiment [5], 95%; in [6], 100%; in experiment [7], 100%; in experiment [8] it was 92%.
For `O=c1[nH]cc(F)c(=O)[nH]1` [FLUOROURACIL], the inhibition at 50 µM in experiment [2] amounted to 73.7%; in experiment [4], 71.3%; in experiment [5], 70.5%; in experiment [6], 64.2%; in experiment [7], 65.1%; in experiment [8], 45.4%.
With `Cc1nc2ccccn2c1-c1ccnc(Nc2ccc(C=O)s2)n1`, the Activity in [9] amounted to 54.5%; in experiment [11], 42.5%; in [12] it was 48%; in [13] it was 15.7%; in experiment [14], 13.9%; in experiment [16] it was 22.2%. Moreover, the inhibition in experiment [10] worked out at 52%. The IC50 was determined as 1.54 µM in experiment [1] and 4.27 µM in experiment [3]. Also, the inhibition at 50 µM in [2] came out at 88.1%; in [4], 85.4%; in [5] it was 100%; in experiment [6] it was 57.8%; in experiment [7] it was 75.9%; in experiment [8], 49.5%. For the same molecule, the result in experiment [15] was Active. The outcome in [17] was inactive.
Turning to `Nc1nccc(-c2c(C(F)(F)F)nc3ccccn23)n1`, the half-maximal inhibitory concentration (IC50) stood at 56.5 µM in experiment [1] and 53.7 µM in experiment [3]. Further, the inhibition at 50 µM in [2] was 56.3%; in experiment [5], 71%; in experiment [6], 92.2%; in [7], 100%; in experiment [8], 74%.
Take `Cc1ccc(Nc2nccc(-c3c(C(F)(F)F)nc4ccccn34)n2)cc1`: the IC50 is 0.175 µM in experiment [1] and 0.044 µM in experiment [3]. Besides, the inhibition at 50 µM in [2], in experiment [4], in experiment [5], in experiment [6], in [7] and in experiment [8] was 100% each time. Further, the outcome in [15] was Active. The outcome in experiment [17] was inactive.
For the molecule `Cc1ccc(Nc2nccc(-c3c(C)nc4ccccn34)n2)cc1`, the Activity in [9] stood at 60.8%; in experiment [11], 4.7%; in experiment [12], 77.5%; in [13] it was 25.3%; in experiment [14], 20.9%; in experiment [16], 14.7%. Besides, the inhibition in [10] turned out to be 59%. Besides, the figures for the IC50 in [1] and in experiment [3] were 0.0197 µM and 0.059 µM, respectively. Moreover, the inhibition at 50 µM in [2] worked out at 89.4%; in experiment [4] it was 95.2%; in [5] it was 100%; in experiment [6], 100%; in experiment [7], 88.5%; in [8], 94.2%. Further, the result in experiment [15] was Active. In addition, in experiment [17], the outcome was inactive.
In the case of `Cc1ccc(Nc2nccc(-c3cnc4ccccc4c3)n2)cc1`, the inhibition in [10] amounted to 73%. The inhibition entry in [2] was “inactive”. This molecule returned a 50% inhibitory concentration (IC50) in experiment [3] of 50 µM. The inhibition at 50 µM in experiment [4] turned out to be 30.3%; in [5], 46.3%; in [6], 87.7%; in [7], 100%; in experiment [8], 59.5%.
`FC(F)(F)c1ccc(Nc2nccc(-c3ccnc4ccccc34)n2)cc1`: the concentration for half-maximal inhibition (IC50) in experiment [1] was 1.72 µM; in [3] it was 1.65 µM. The inhibition result in experiment [2] is “inactive”. For the same molecule, the inhibition at 50 µM in [4] was 100%; in [5], 100%; in experiment [6] it was 91.8%; in experiment [7], 100%; in experiment [8], 87.3%.
Turning to `Cc1ccc(Nc2nccc(-c3ccnc4ccccc34)n2)cc1`, the Activity in experiment [9] came out at 18.7%; in [11] it was 8.1%; in [12], 74%; in [13], 15.1%; in experiment [14], 22%; in experiment [16], 64.7%. Moreover, the inhibition in experiment [10] was 75%. For the same molecule, the IC50 was 1.4 µM in experiment [1] and 0.6 µM in experiment [3]. In addition, the inhibition at 50 µM in experiment [2] amounted to 50.9%; in [4], 100%; in experiment [5] it was 100%; in experiment [6], 100%; in [7], 100%; in experiment [8], 100%. Moreover, in experiment [15], the result was Active. Also, in experiment [17], the outcome was inactive.
Take `FC(F)(F)c1ccc(Nc2nccc(-c3cnc4ccccc4c3)n2)cc1`: the inhibition entry in experiment [2] is “inactive”. In experiment [3], the IC50 is more than 50 µM. In addition, the inhibition at 50 µM is 24% in experiment [4]; 35.4% in experiment [5]; 49.8% in experiment [6]; 80.9% in [7]; 22.9% in [8].
As to `Cc1nc2ccccn2c1-c1ccnc(Nc2ccc(C(F)(F)F)cc2)n1`, the inhibition in [10] came out at 60%. Besides, the values for the IC50 in [1] and in experiment [3] were 0.034 µM and 0.066 µM, respectively. The inhibition at 50 µM in [2] stood at 84.8%; in experiment [4], 88.6%; in experiment [5], 100%; in [6], 85.6%; in [7], 83.4%; in [8] it was 64.5%.
Take `Cn1cnc2c(NCc3ccccc3)nc(NCCO)nc21` [OLOMOUCINE]: the Activity in experiment [9] turned out to be 60.6%; in experiment [11], 44.2%; in [12], 31.8%; in experiment [13], 15.1%; in [14], 19.7%; in experiment [16] it was 23.2%.
As to `Nc1nccc(-c2cnc3ccccc3c2)n1`, the IC50 in experiment [1] and in experiment [3] was more than 50 µM in each case. For the same molecule, the inhibition result in experiment [2] and in experiment [4] was “inactive” each time. Besides, the inhibition at 50 µM in [5] is 59.3%; in experiment [6] it was 38.5%; in [7] it was 100%; in experiment [8], 31.9%.
For `Nc1nccc(-c2ccnc3ccccc23)n1`, the half-inhibitory concentration (IC50) was more than 50 µM in experiment [1] and 40.2 µM in [3]. In addition, the inhibition at 50 µM amounted to 9.4% in experiment [2]; 78.2% in experiment [5]; 100% in [6]; 100% in experiment [7]; 77.4% in experiment [8]. Further, the inhibition result in experiment [4] was “inactive”.
